Assay results published in article PMC9826232 (Chemmedchem, 2022).

How the values were obtained:
SNU‐1 (G12D) = test: CellTiter-Glo cell viability assay, SNU-1; format: cell-based; details: Homo sapiens, SNU1, 72 h, read-out: Cellular activity IC50, SNU‐1 (G12D)
How it was run: (§1)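 Cells seeded, then held 24 h at 37 °C/5 % CO2 before test compound in DMSO was added at various concentrations. Plates were incubated a further 72 h at 37 °C, 5 % CO2, humidified. Controls were DMSO vehicle and 10 μM staurosporine. CellTiter-Glo reagent was added at equal volume to the medium, then 2 min shaking and 10 min at room temperature before luminescence (ATP) reading. IC50 from dose-response fit; plates accepted only if Z' ≥0.5, from 16 control values each.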

NCI‐H441 (G12 V) = test: CellTiter-Glo cell viability assay, NCI-H441; format: cell-based; details: Homo sapiens, NCI-H441, 72 h, read-out: Cellular activity IC50, NCI‐H441 (G12 V)
How it was run: as §1

K‐Ras(G12D) = K‐Ras(G12D) (Homo sapiens, UniProt P01116, G12D); test: Nucleotide exchange assay; format: biochemical
Sequence of K‐Ras(G12D) (P01116 1-188 isoform P01116-2 G12D): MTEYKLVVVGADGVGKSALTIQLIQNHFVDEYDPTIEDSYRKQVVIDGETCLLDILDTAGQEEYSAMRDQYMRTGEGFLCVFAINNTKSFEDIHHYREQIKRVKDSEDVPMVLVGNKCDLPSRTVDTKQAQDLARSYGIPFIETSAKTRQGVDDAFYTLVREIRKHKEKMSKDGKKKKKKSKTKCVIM
How it was run: (§2)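 SOS1 (final 30.2 nM for G12D, 4.6 nM for wild type) and GTP (1 μM final) follow. Incubated overnight at room temperature, then GDP detection reagent for 1 h. Luminescence read; IC50 from sigmoidal curves.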

K‐Ras wild type protein = K‐Ras wild type protein (Homo sapiens, UniProt P01116); test: Nucleotide exchange assay; format: biochemical
Sequence of K‐Ras wild type protein (P01116 1-188 isoform P01116-2): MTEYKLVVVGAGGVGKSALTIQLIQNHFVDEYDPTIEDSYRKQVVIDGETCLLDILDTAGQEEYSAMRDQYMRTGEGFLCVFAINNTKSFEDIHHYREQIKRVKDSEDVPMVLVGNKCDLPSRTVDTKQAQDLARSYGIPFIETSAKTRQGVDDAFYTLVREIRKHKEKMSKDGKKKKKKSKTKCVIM
How it was run: as §2

tAkt in SNU‐1 cells = test: HTRF assay, tAkt in SNU-1; format: cell-based; details: Homo sapiens, SNU1, read-out: tAkt IC50
How it was run: (§3)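 Test compound was given as a 3-fold 8-point series, top 330 μM final, 1 % DMSO, for 1 h. EGF at 3 nM final was then added for 15 min. Cells were lysed 30 min at room temperature. TR-FRET antibody detection followed after 20 h at room temperature; read-out gave IC50.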

pAkt in SNU‐1 cells = test: HTRF assay of downstream phosphorylation, pAkt in SNU-1; format: cell-based; details: Homo sapiens, SNU1, read-out: pAkt IC50
How it was run: as §3

HCT15 (G13D) = test: CellTiter-Glo cell viability assay, HCT15; format: cell-based; details: Homo sapiens, HCT-15, 72 h, read-out: Cellular activity IC50, HCT15 (G13D)
How it was run: as §1

pErk in A375 cells = test: HTRF assay of downstream phosphorylation, pErk in A375; format: cell-based; details: Homo sapiens, A-375, read-out: pErk IC50
[1] = Stability in cell culture medium; format: in vitro ADME
pAkt in A375 cells = test: HTRF assay of downstream phosphorylation, pAkt in A375; format: cell-based; details: Homo sapiens, A-375, read-out: pAkt IC50
H358 (G12 C) = test: CellTiter-Glo cell viability assay, H358; format: cell-based; details: Homo sapiens, NCI-H358, 72 h, read-out: Cellular activity IC50, H358 (G12 C)
How it was run: as §1

tErk in A375 cells = test: HTRF assay, tErk in A375; format: cell-based; details: Homo sapiens, A-375, read-out: tErk IC50
tErk in SNU‐1 cells = test: HTRF assay, tErk in SNU-1; format: cell-based; details: Homo sapiens, SNU1, read-out: tErk IC50
How it was run: as §3

A549 (G12S) = test: CellTiter-Glo cell viability assay, A549; format: cell-based; details: Homo sapiens, A549, 72 h, read-out: Cellular activity IC50, A549 (G12S)
How it was run: as §1

tAkt in A375 cells = test: HTRF assay, tAkt in A375; format: cell-based; details: Homo sapiens, A-375, read-out: tAkt IC50
pErk in SNU‐1 cells = test: HTRF assay of downstream phosphorylation, pErk in SNU-1; format: cell-based; details: Homo sapiens, SNU1, read-out: pErk IC50
How it was run: as §3

[2] = Control assay for nucleotide exchange assay; details: 3 mM compound; percent of control
[3] = test system: Ras mutant tumor cell lines; test: Tumor cell assays, all tested cell lines; format: cell-based; details: read-out: IC50 values for all tested cell lines
How it was run: as §1

K‐Ras4B = K‐Ras4B (Homo sapiens, UniProt P01116); test: NMR titration experiments; format: binding
Sequence of K‐Ras4B (P01116 1-188 isoform P01116-2): as above
How it was run: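 GDP-bound K-Ras4B was titrated with test compound and followed by NMR chemical shift perturbation; KD derived from the titration.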

Row | Compound | IC50 (SNU‐1 (G12D)) | IC50 (NCI‐H441 (G12 V)) | IC50 (K‐Ras(G12D)) | IC50 (K‐Ras wild type protein) | IC50 (tAkt in SNU‐1 cells) | IC50 (pAkt in SNU‐1 cells) | IC50 (HCT15 (G13D)) | IC50 (pErk in A375 cells) | cell culture medium stability [1] | IC50 (pAkt in A375 cells) | IC50 (H358 (G12 C)) | IC50 (tErk in A375 cells) | IC50 (tErk in SNU‐1 cells) | IC50 (A549 (G12S)) | IC50 (tAkt in A375 cells) | IC50 (pErk in SNU‐1 cells) | WT %CRTL (3 mM) [2] | IC50 [3] | stability in cell culture medium ([1]; 24 h) | Kd (K‐Ras4B)
1 | O=C(c1nc2cc(O)ccc2[nH]1)c1cc2cccc(O)c2o1 [compound 13, (5‐Hydroxy‐1H‐benzo[d]imidazol‐2‐yl)(7‐hydroxybenzofuran‐ 2‐yl)methanone] | 52.7 ± 0.3 µM | 54.5 ± 0.2 µM | 409 ± 32 µM | 334 ± 5 µM |  |  |  |  |  |  |  |  |  |  |  |  |  |  |  | 
2 | Oc1ccc(C(=NNc2ccc(F)cc2)c2ccc(O)cc2)cc1 [7 c, 4,4′‐((2‐(4‐Fluorophenyl)hydrazinylidene)‐methylene)diphenol] | 23.7 ± 14.4 µM | 24.7 ± 8.3 µM | 413 ± 28 µM | 1040 ± 427 µM | > 1000 µM | 95.3 µM | 17.6 ± 13.4 µM | 415 µM | 2.2% | > 1000 µM | 33.7 ± 0.6 µM | 491 µM | > 550 µM | 28.7 ± 4.7 µM | > 1000 µM | 455 µM | 83% | 20 to 30 µM |  | 
3 | Oc1ccc(C(=NNc2ccc(C(F)(F)F)cc2)c2ccc(O)cc2)cc1 [7 e, 4,4′‐((2‐(4‐(Trifluoromethyl)phenyl)‐hydrazinylidene)methylene)diphenol] | 16.7 ± 1.9 µM | 13.4 ± 2.7 µM | 628 ± 170 µM | 1070 ± 312 µM | > 1000 µM | 431 µM | 12.5 ± 1.4 µM | > 1000 µM |  | > 1000 µM | 15.1 ± 1.2 µM | > 1000 µM | > 1000 µM | 11.9 ± 0.7 µM | > 1000 µM | 520 µM | 90% |  | completely stable | 
4 | O=S(=O)(NN=C(c1ccc(O)cc1)c1ccc(O)cc1)c1ccc(Cl)cc1 [8 c, N′‐(bis(4‐hydroxyphenyl)methylene)‐4‐chlorobenzenesulfonohydrazide] | 81 ± 26.3 µM | 102 ± 16 µM | 583 ± 146 µM | 1050 ± 405 µM | 586 µM | 96.6 µM | 85 ± 9.2 µM | 203 µM |  | > 1000 µM | 69.8 ± 2.4 µM | 255 µM | > 875 µM | 71.3 ± 6.5 µM | > 1000 µM | 240 µM | 91% |  |  | 
5 | O=S(=O)(NN=C(c1ccc(O)cc1)c1ccc(O)cc1)c1ccccc1 [8 a, N′‐(bis(4‐hydroxyphenyl)methylene)benzene‐sulfonohydrazide] | 92.1 ± 12 µM | 157 ± 54 µM | 1310 ± 389 µM | 1030 ± 371 µM |  |  | 113 ± 13 µM |  |  |  | 109 ± 3 µM |  |  | 105 ± 2 µM |  |  | 91% |  |  | 
6 | N#Cc1ccc(S(=O)(=O)NN=C(c2ccc(O)cc2)c2ccc(O)cc2)cc1 [8 g, N′‐(bis(4‐hydroxyphenyl)methylene)‐4‐cyanobenzenesulfonohydrazide] | > 30 µM | > 30 µM | > 3000 µM | 1500 ± 572 µM |  |  | > 30 µM |  |  |  | > 30 µM |  |  | > 30 µM |  |  | 86% |  |  | 
7 | O=S(=O)(NN=C(c1ccc(O)cc1)c1ccc(O)cc1)c1ccc(OC(F)(F)F)cc1 [8 f, N′‐(bis(4‐hydroxyphenyl)methylene)‐4‐(trifluoromethoxy)benzenesulfonohydrazide] | 110 ± 24 µM | 179 ± 43 µM | 858 ± 55 µM | 1650 ± 731 µM |  |  | 112 ± 10 µM |  |  |  | 104 ± 3 µM |  |  | 111 ± 10 µM |  |  | 92% |  |  | 
8 | O=S(=O)(NN=C(c1ccc(O)cc1)c1ccc(O)cc1)c1ccc(Br)cc1 [8 d, N′‐(bis(4‐hydroxyphenyl)methylene)‐4‐bromobenzenesulfonohydrazide] | 88.7 ± 23.9 µM | 105 ± 8 µM | 850 ± 120 µM | 2220 ± 519 µM |  |  | 96.6 ± 14.5 µM |  |  |  | 82.8 ± 8.4 µM |  |  | 91.8 ± 7.4 µM |  |  | 93% |  |  | 
9 | Oc1ccc(C(=NNc2ccc(Cl)cc2)c2ccc(O)cc2)cc1 [7 d, 4,4′‐((2‐(4‐Chlorophenyl)hydrazinylidene)‐methylene)diphenol] | 31.2 ± 6.8 µM | 29.3 ± 4.1 µM | 475 µM | 1300 ± 417 µM |  |  | 27.4 ± 4.5 µM |  | 0.4% |  | 40.2 ± 1 µM |  |  | 30.1 ± 9 µM |  |  | 84% | 20 to 30 µM |  | 
10 | Oc1ccc(C(=NNc2ccccn2)c2ccc(O)cc2)cc1 [7 f, 4,4′‐((2‐(Pyridin‐2‐yl)hydrazinylidene)‐methylene)diphenol] | 71.1 ± 11.3 µM | 65.8 ± 37.3 µM | 1910 ± 98 µM | 2610 ± 225 µM |  |  |  |  |  |  |  |  |  | 67 ± 1.8 µM |  |  | 98% |  |  | 
11 | COc1ccc(S(=O)(=O)NN=C(c2ccc(O)cc2)c2ccc(O)cc2)cc1 [8 b, N′‐(bis(4‐hydroxyphenyl)methylene)‐4‐methoxybenzenesulfonohydrazide] | 154 ± 30 µM | 260 ± 45 µM | 1290 ± 307 µM | 1620 ± 565 µM |  |  | 219 ± 43 µM |  |  |  | 161 ± 9 µM |  |  | 184 ± 12 µM |  |  | 89% |  |  | 
12 | O=C(NN=C(c1ccc(O)cc1)c1ccc(O)cc1)c1ccccc1 [compound 10, N′‐(Bis(4‐hydroxyphenyl)methylene)‐benzohydrazide] | 173 ± 1 µM | 158 ± 3 µM | > 3000 µM | > 3000 µM |  |  |  |  |  |  |  |  |  | 112 ± 3 µM |  |  | 93% |  |  | 
13 | O=[N+]([O-])c1ccc(S(=O)(=O)NN=C(c2ccc(O)cc2)c2ccc(O)cc2)cc1 [8 e, N′‐(bis(4‐hydroxyphenyl)methylene)‐4‐nitrobenzenesulfonohydrazide] | 46.8 ± 1.7 µM | 58.4 ± 6.9 µM | 255 µM | 298 ± 196 µM |  |  | 51.1 ± 1.2 µM |  |  |  | 49.2 ± 0.9 µM |  |  | 49.8 ± 2.1 µM |  |  |  |  |  | 
14 | O=C(c1ccc(O)cc1)c1ccc(O)cc1 [compound 9, 4,4’‐Dihydroxybenzophenone, reference compound] | 187 ± 19 µM | > 300 µM | 1210 ± 116 µM | 1330 ± 104 µM |  |  |  |  |  |  |  |  |  | > 300 µM |  |  |  |  |  | 9100 ± 3900 µM
